# Reference: publication PMC3000613 (Biochemistry, 2010)
# Columns and labels:
# [1] = system: MBP-sAnk1_29–155 / GST-Obsc6231–6260; assay type: binding, rat; conditions: for molar excess of peptide over sAnk1 needed to inhibit binding by 50%: binding of GST-Obsc6231–6260 construct to sAnk1, 1 µM MBP-sAnk1, SPR
# Outline: (§1)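 Each GST-obscurin fusion was expressed in BL21* pLysS cells (1 mM IPTG, 4 h), affinity-purified, and captured by anti-GST on a CM5 SPR chip. 1 µM MBP-sAnk1 was pre-mixed with synthetic 6316–6345 or 6231–6260 oligopeptide at varying relative molar amounts, then flowed over the chip. Inhibition constant = reciprocal of the peptide:sAnk1 concentration ratio blocking maximal binding by 50%.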
# MBP-sAnk1_29–155 [2] = experiment: SPR competition, oligopeptide inhibition of MBP-sAnk1 binding; parameters: species or system rat; conditions: binding of MBP-sAnk1_29–155 to either GST-Obsc6316–6345 or GST-Obsc6231–6260
# MBP-sAnk1_29–155 [3] = experiment: SPR direct binding of GST-obscurin constructs to MBP-sAnk1; parameters: species or system rat; conditions: GST fusion constructs vs MBP-sAnk1_29–155
# Outline: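 GST-obscurin constructs, expressed in BL21* pLysS cells (1 mM IPTG, 4 h) and affinity-purified, were captured by anti-GST on a CM5 chip. MBP-sAnk1 was applied over a wide concentration range. Signal from a GST-only chip and a buffer blank was subtracted. Kinetic rate constants and KD came from 1:1 binding model fits.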
# [4] = system: MBP-sAnk1_29–155 / GST-Obsc6316–6345; parameters: species or system rat; conditions: binding to GST-Obsc6316–6345
# Outline: as §1
Substance,molar excess of peptide over sAnk1 needed to inhibit binding by 50% [1],relative inhibition of binding vs 6231–6260 oligopeptide (MBP-sAnk1_29–155 [2]),"Ratio of inhibition constants, 6316–6345 to 6231–6260 oligopeptide ([1]; binding to GST-Obsc6231–6260)",binding to sAnk1 by SPR (in words) (MBP-sAnk1_29–155 [3]),"Ratio of inhibition constants, 6316–6345 to 6231–6260 oligopeptide [4]"
Obsc6231–6260 oligopeptide: synthetic oligopeptide containing obscurin residues 6231–6260,~ 6 fold molar excess,,,,
"Obsc6316–6345 oligopeptide: synthetic oligopeptide containing obscurin residues 6316–6345 (GAAWPGAGTGELLWDVHSHVVRETTQRTYT; UniProt Q5VST9 6316-6345, looked up, fragment)",~ 2 fold molar excess,~ 3 fold,3.29,no significant difference in binding between Obsc6316–6436 and Obsc6316–6345,3.00
